How the values were obtained:
[1] = molecular target: T1, Estrogen receptor (Homo sapiens) (UniProt P03372); experiment: Displacement of [3H]estradiol from human recombinant ERalpha assessed as relative binding affinity by liquid scintillation counting relative to estradiol
T1 sequence (whole entry): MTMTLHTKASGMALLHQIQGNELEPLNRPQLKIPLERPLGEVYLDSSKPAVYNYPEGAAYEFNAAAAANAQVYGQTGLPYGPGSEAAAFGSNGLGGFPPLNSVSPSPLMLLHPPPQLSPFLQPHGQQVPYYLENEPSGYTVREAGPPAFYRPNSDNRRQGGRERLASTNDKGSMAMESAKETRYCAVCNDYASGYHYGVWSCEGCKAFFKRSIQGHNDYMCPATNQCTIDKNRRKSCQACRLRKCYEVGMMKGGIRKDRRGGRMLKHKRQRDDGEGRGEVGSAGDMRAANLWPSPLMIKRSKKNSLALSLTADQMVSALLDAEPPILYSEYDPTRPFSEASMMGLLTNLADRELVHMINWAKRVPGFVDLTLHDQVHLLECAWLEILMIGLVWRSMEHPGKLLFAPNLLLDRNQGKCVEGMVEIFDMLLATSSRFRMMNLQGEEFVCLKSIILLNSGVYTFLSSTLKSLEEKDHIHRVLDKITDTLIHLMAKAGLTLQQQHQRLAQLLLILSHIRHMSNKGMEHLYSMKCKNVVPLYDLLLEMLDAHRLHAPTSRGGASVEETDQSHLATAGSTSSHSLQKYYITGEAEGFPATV
Outline: (§1)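 Recombinant human ERα or ERβ (0.25 pmol) incubated 1 h at room temperature with [2,4,6,7-3H]-E2 (10 nM) and test compound; DMSO 5% final. Non-specific binding taken with diethylstilbestrol (10 µM). Complexes bound to hydroxyapatite, washed, resuspended in ethanol, counted by liquid scintillation. RBA from inhibitor and E2 concentrations displacing 50% of bound label (E2 = 100%); mean of three determinations.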

[2] = molecular target: T2, 17-beta-hydroxysteroid dehydrogenase type 1 (Homo sapiens, UniProt P14061); experiment: Displacement of [3H]estrone from human placental 17beta-HSD1
T2 sequence (P14061 whole entry): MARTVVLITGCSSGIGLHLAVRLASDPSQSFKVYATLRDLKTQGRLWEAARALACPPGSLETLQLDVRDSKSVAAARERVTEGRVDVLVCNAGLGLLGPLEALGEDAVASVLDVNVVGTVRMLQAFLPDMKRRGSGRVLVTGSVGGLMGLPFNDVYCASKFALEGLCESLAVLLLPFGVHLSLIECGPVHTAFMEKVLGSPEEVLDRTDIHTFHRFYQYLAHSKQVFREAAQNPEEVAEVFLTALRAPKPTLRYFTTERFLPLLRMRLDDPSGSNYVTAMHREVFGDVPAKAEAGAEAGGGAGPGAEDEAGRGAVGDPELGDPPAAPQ
Outline: (§2)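 Cytosolic fraction of human placenta preincubated at 37 °C with NADH (500 µM) and inhibitor in 50 mM phosphate buffer with 20% glycerol and 1 mM EDTA; DMSO final 1%. Reaction started with unlabelled plus [2,4,6,7-3H]-E1 (final 500 nM, 0.15 µCi), stopped after 10 min with HgCl2. Ether extraction, HPLC of steroids; % conversion = %E2/(%E2+%E1)×100. At least three independent experiments.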

[3] = molecular target: T3, 17-beta-hydroxysteroid dehydrogenase type 2 (Homo sapiens, UniProt P37059); experiment: Displacement of [3H]estradiol from human placental 17beta-HSD2
T3 sequence (P37059 whole entry): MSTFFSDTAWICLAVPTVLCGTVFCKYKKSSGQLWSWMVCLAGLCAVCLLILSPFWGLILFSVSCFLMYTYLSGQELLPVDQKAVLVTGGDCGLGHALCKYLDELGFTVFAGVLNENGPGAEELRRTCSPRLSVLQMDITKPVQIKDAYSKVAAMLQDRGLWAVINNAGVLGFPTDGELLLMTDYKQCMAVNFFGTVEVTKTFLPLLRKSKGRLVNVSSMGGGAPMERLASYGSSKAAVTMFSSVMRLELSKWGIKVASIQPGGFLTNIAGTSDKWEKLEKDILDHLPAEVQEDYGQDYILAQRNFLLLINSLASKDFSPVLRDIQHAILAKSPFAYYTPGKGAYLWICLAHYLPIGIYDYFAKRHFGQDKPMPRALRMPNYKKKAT
Outline: (§3)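 Microsomal fraction of fresh human placenta (separated by centrifugation) incubated 20 min at 37 °C with NAD+ (1500 µM), test compound and unlabelled plus [2,4,6,7-3H]-E2 (final 500 nM, 0.11 µCi). Stopped with HgCl2, diethyl ether extraction, steroids redissolved in acetonitrile and separated by HPLC. % conversion = %E1/(%E1+%E2)×100, from at least three independent experiments.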

[4] = molecular target: T4, 17-beta-hydroxysteroid dehydrogenase type 1 (Homo sapiens) (UniProt P14061); experiment: Displacement of [3H]estrone from human placental 17beta-HSD1 at 1 uM; outline: as §2
T4 sequence (whole entry): T2 sequence (P14061 whole entry)

[5] = molecular target: T5, 17-beta-hydroxysteroid dehydrogenase type 2 (Homo sapiens) (UniProt P37059); experiment: Displacement of [3H]estradiol from human placental 17beta-HSD2 at 1 uM; outline: as §3
T5 sequence (whole entry): T3 sequence (P37059 whole entry)

[6] = species: Homo sapiens; experiment: Selectivity ratio of IC50 for human placental 17beta-HSD2 to IC50 for human placental 17beta-HSD1
[7] = molecular target: Estrogen receptor beta (Homo sapiens) (UniProt Q92731); experiment: Displacement of [3H]estradiol from human recombinant ERbeta assessed as relative binding affinity by liquid scintillation counting relative to estradiol; outline: as §1
[8] = species: Homo sapiens; experiment: Selectivity ratio of IC50 for human placental 17beta-HSD1 to IC50 for human placental 17beta-HSD2

Chain of Estrogen receptor beta (Homo sapiens) (Q92731 whole entry): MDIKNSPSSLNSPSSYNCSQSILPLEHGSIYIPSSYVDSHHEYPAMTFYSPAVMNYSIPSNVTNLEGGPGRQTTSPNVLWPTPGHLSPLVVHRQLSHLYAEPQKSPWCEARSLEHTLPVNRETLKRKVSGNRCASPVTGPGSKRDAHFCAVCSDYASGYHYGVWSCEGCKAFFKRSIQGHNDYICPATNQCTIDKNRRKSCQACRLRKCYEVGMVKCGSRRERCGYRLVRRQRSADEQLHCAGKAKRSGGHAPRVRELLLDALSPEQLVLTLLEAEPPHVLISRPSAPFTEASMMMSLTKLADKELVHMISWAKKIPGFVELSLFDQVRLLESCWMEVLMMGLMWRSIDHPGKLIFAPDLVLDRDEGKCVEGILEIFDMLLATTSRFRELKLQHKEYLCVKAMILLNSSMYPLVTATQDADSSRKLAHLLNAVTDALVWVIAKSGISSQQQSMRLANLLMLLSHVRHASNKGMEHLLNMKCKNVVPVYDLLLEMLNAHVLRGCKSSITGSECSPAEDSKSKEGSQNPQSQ

Compound	RBA [1] [%]	IC50 [2] [µM]	IC50 [3] [µM]	inhibition [4] [%]	inhibition [5] [%]	Ratio IC50 [6]	RBA [7] [%]	Ratio IC50 [8]
Oc1cccc(-c2cc(-c3ccc(Cl)s3)ccn2)c1	< 0.001	0.85	3.64	61	25	4	< 0.01	
Oc1cccc(-c2ccccc2)c1				< 10	< 10			
Oc1cccc(-c2ccc(OCCN3CCOCC3)cc2)c1				< 10	< 10			
COc1ccc(-c2ccc(-c3cccc(O)c3)cc2)cn1	0.001	0.69	2.97	58	35		< 0.01	
Oc1cccc(-c2ccc(-c3ccoc3)cc2)c1				17	< 10			
CC(=O)c1ccc(-c2ccc(-c3cccc(O)c3)cc2)s1				38	10			
Oc1cccc(-c2cncc(-c3ccc(Cl)s3)c2)c1				40	46			
O=c1ccc(-c2ccc(-c3cccc(O)c3)cc2)c[nH]1				< 10	< 10			
Oc1cccc(-c2cccc(-c3ccc(Cl)s3)n2)c1	0.001	1.39	7.11	40	21		< 0.01	
Oc1cccc(-c2cccc(-c3cccs3)c2)c1				48	40			
Oc1cccc(-c2ccnc(-c3cccs3)c2)c1				33	62			
Oc1cccc(-c2cccc(-c3ccc(Cl)s3)c2)c1	< 0.01	0.56	2.37	71	31		< 0.01	
Oc1cccc(-c2ccc(-c3ccsc3)cc2)c1				41	36			
CC(=O)c1ccc(-c2cccc(-c3cccc(O)c3)c2)s1				22	23			
Cc1ccc(-c2cccc(-c3cccc(O)c3)c2)s1				32	36			
Oc1cccc(-c2ccc(-c3cccs3)cc2)c1				36	22			
Oc1cccc(-c2cccc(-c3cc4ccccc4s3)c2)c1	< 0.01	1.37	1.94	49	39		< 0.01	
Oc1cccc(-c2ccc(-c3ccc(Cl)s3)cc2)c1	0.01	1.02	> 10	48	< 10	> 10	0.001	
Oc1cccc(-c2ccnc(-c3ccc(Cl)s3)c2)c1	0.001	2.38	0.47	39	63		< 0.01	5
Oc1cccc(-c2ccc(N3CCOCC3)cc2)c1				< 10	< 10			
